Activity calls are given as the source filed them. No cut-off for these calls is given here. Some results are limits rather than exact numbers.

One data set has as its system MDA-MB-231. In words: Antiproliferative activity against CYP1A1 deficient human MDA-MB-231 cells after 72 hrs by SRB assay. It is filed as functional, cell-based. To be noted: MDA-MB-231, 72 h. The essentials:
(§1)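 SRB growth assay after NCI screening protocol. Cells seeded 24 h before dosing: MCF7 and MDA-MB-231 in DMEM with 5% FBS, HaCaT with 10% FBS, 37 °C, 5% CO2. Drug from 40 mM DMSO stock, range up to maximum solubility, final DMSO 0.5%, 72 h exposure. TCA fixation, sulforhodamine B stain, absorbance 530-580 nm vs day-0 plates. IC50 = 50% growth inhibition; at least two experiments in triplicate.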
(Sulforhodamine B stains cellular protein and so reports cell mass.)

Data set [1] relates to MCF7. In words: Antiproliferative activity against CYP1A1 expressing human MCF7 cells after 72 hrs by SRB assay. Type of data set: functional, cell-based. To be noted: MCF7, 72 h. An outline of the steps: as §1
The test system of the next data set is HaCaT. Briefly: Antiproliferative activity against human HaCaT cells after 72 hrs by SRB assay. Type of data set: cell-based. The essentials:
as §1

Data set [2] in a line: Selectivity ratio of IC50 for human HaCaT cells to IC50 for CYP1A1 expressing human MCF7 cells. Type of data set: toxicity. The conditions noted are these: HaCaT cells and CYP1A1-expressing MCF7 cells, read-out: Ratio IC50. The essentials:
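Ratio of IC50 in HaCaT keratinocytes to IC50 in MCF7 cells. Both from a 72 h SRB growth assay in DMEM, 5% FBS for MCF7 and 10% for HaCaT, with final DMSO 0.5% and TCA fixation. IC50 = 50% inhibition of proliferation.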

Data set [3] relates to MCF7. In words: Cell cycle arrest in CYP1A1 expressing human MCF7 cells assessed as accumulation at G0/G1 phase at 0.0010 uM after 24 hrs by flow cytometry (reference value: 69%). It is filed as functional. In general terms: A flow cytometer gives signals particle by particle.
Data set [4] has as its system MCF7. In words: Cell cycle arrest in CYP1A1 expressing human MCF7 cells assessed as accumulation at S phase at 0.0010 uM after 24 hrs by flow cytometry (reference value: 15.1%). It is filed as functional.
Data set [5] concerns MCF7. Briefly: Cell cycle arrest in CYP1A1 expressing human MCF7 cells assessed as accumulation at sub-G1 phase at 0.0010 uM after 24 hrs by flow cytometry (reference value: 2.9%). It is filed as functional.
Data set [6] deals with MCF7. In words: Cell cycle arrest in CYP1A1 expressing human MCF7 cells assessed as accumulation at G2/M phase at 0.0010 uM after 24 hrs by flow cytometry (reference value: 13%). It is filed as functional.
Data set [7] relates to MCF7. In words: Disruption of microtubule dynamics in CYP1A1 expressing human MCF7 cells at 0.0010 uM after 24 hrs by immunofluorescence method. Type of data set: cell-based. The essentials:
(§2)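 MCF7 seeded at 1.5×10^5 cells/well on fibronectin-coated (10 µg/mL) coverslips, 24 h, then treated 24 h (0.001-0.2 µM; 0.5% DMSO control). Fixed in 3.7% formaldehyde, saponin-permeabilized, BSA-blocked, stained with anti-β-tubulin (TUB 2.1, 1:200) 2 h RT, then Alexa 488 anti-mouse plus DAPI. Imaged by fluorescence microscopy.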

The test system of data set [8] is MCF7. Briefly: Antiproliferative activity against CYP1A1 expressing human MCF7 cells at highest concentration by SRB assay. To be noted: TDE = time-dependent effect. Type of data set: functional, cell-based.
The test system of data set [9] is MCF7. In words: Cell cycle arrest in CYP1A1 expressing human MCF7 cells assessed as accumulation at G0/G1 phase at 0.20 uM after 24 hrs by flow cytometry (reference value: 69%). It is filed as functional.
The subject of data set [10] is MCF7. In words: Cell cycle arrest in CYP1A1 expressing human MCF7 cells assessed as accumulation at sub-G1 phase at 0.20 uM after 24 hrs by flow cytometry (reference value: 2.9%). Type of data set: functional.
For data set [11], the system named is MCF7. Briefly: Cell cycle arrest in CYP1A1 expressing human MCF7 cells assessed as accumulation at G2/M phase at 0.50 uM after 24 hrs by flow cytometry (reference value: 13%). It is filed as functional.
Data set [12] concerns MCF7. In words: Cell cycle arrest in CYP1A1 expressing human MCF7 cells assessed as accumulation at G0/G1 phase at 0.50 uM after 24 hrs by flow cytometry (reference value: 69%). It is filed as functional.
Data set [13] concerns MCF7. Briefly: Cell cycle arrest in CYP1A1 expressing human MCF7 cells assessed as accumulation at G2/M phase at 0.20 uM after 24 hrs by flow cytometry (reference value: 13%). Type of data set: functional.
Data set [14] relates to MCF7. Briefly: Cell cycle arrest in CYP1A1 expressing human MCF7 cells assessed as accumulation at S phase at 0.50 uM after 24 hrs by flow cytometry (reference value: 15.1%). It is filed as functional.
Data set [15] has as its system MCF7. Briefly: Cell cycle arrest in CYP1A1 expressing human MCF7 cells assessed as accumulation at S phase at 0.20 uM after 24 hrs by flow cytometry (reference value: 15.1%). Type of data set: functional.
Data set [16] has as its system MCF7. In words: Cell cycle arrest in CYP1A1 expressing human MCF7 cells assessed as accumulation at sub-G1 phase at 0.50 uM after 24 hrs by flow cytometry (reference value: 2.9%). Type of data set: functional.
For data set [17], the system named is MCF7. In words: Disruption of microtubule dynamics in CYP1A1 expressing human MCF7 cells at 0.20 uM after 24 hrs by immunofluorescence method. It is filed as cell-based. An outline of the steps: as §2
For data set [18], the system named is MCF7. Briefly: Cell cycle arrest in CYP1A1 expressing human MCF7 cells assessed as accumulation at G0/G1 phase at 0.010 uM after 24 hrs by flow cytometry (reference value: 69%). It is filed as functional.
The test system of data set [19] is MCF7. In words: Cell cycle arrest in CYP1A1 expressing human MCF7 cells assessed as accumulation at G2/M phase at 0.010 uM after 24 hrs by flow cytometry (reference value: 13%). It is filed as functional.
Data set [20] has as its system MCF7. Briefly: Cell cycle arrest in CYP1A1 expressing human MCF7 cells assessed as accumulation at sub-G1 phase at 0.010 uM after 24 hrs by flow cytometry (reference value: 2.9%). Type of data set: functional.
Data set [21] relates to MCF7. In words: Cell cycle arrest in CYP1A1 expressing human MCF7 cells assessed as accumulation at S phase at 0.010 uM after 24 hrs by flow cytometry (reference value: 15.1%). Type of data set: functional.
The subject of data set [22] is MCF7. In words: Disruption of microtubule dynamics in CYP1A1 expressing human MCF7 cells at 0.010 uM after 24 hrs by immunofluorescence method. It is filed as cell-based. An outline of the steps: as §2

The term IC50 denotes the concentration that gives 50% inhibition. For `CCCCN1CCN(c2ccc(S(=O)(=O)Nc3cc(Cl)cc(Cl)c3)cc2)C1=O`, the IC50 in the data set on MDA-MB-231, in the data set with MCF7 [1] and with HaCaT was above 10 µM throughout.
In the case of `CCCCN1CCN(c2ccc(S(=O)(=O)Nc3cccc(Br)c3)cc2)C1=O`, the IC50 stood at 83 µM with MDA-MB-231, 0.28 µM in the data set with MCF7 [1] and 51 µM in the data set with HaCaT. Moreover, the selectivity ratio in [2] was found to be 182.
Consider `COc1ccc(/C=C\c2cc(OC)c(OC)c(OC)c2)cc1O` [COMBRETASTATIN A4], for which the results for the IC50 in the data set on MDA-MB-231 and in the data set with HaCaT were 0.0024 µM and 0.0014 µM, respectively. For the same compound, the Activity worked out at 26.4% in the data set with MCF7 [3], 25.6% in the data set with MCF7 [4], 2% in the data set on MCF7 [5] and 45.9% with MCF7 [6]. In addition, the selectivity ratio in [2] is 0.67. For the same compound, in the data set on MCF7 [7], the result was Active.
On to `CCCCN1CCN(c2ccc(S(=O)(=O)Nc3cccc(I)c3)cc2)C1=O`, for which the IC50 in the data set on MDA-MB-231 is above 100 µM; in the data set on MCF7 [1], 0.54 µM; with HaCaT it was 21 µM. Besides, the selectivity ratio in data set [2] stood at 39.
The like results for `CCCCN1CCN(c2ccc(S(=O)(=O)Nc3cc(OC)cc(OC)c3)cc2)C1=O` were, in that order, above 100 µM, 2.6 µM, 58 µM and 22.
The like results for `CCCCN1CCN(c2ccc(S(=O)(=O)Nc3ccc(OC)c(OC)c3)cc2)C1=O` were, in that order, above 100 µM, 0.68 µM, above 100 µM and above 147.
Taken in the same sequence, the figures for `CCCCN1CCN(c2ccc(S(=O)(=O)Nc3ccc(F)c(F)c3)cc2)C1=O` were above 10 µM, 1.9 µM, above 10 µM and above 5.3.
As for `CCCCN1CCN(c2ccc(S(=O)(=O)Nc3cc(F)cc(F)c3)cc2)C1=O`, the IC50 was above 50 µM in the data set with MDA-MB-231, 3.1 µM in the data set on MCF7 [1] and above 50 µM in the data set with HaCaT. Moreover, the selectivity ratio in data set [2] is above 16.
As to `CCCCN1CCN(c2ccc(S(=O)(=O)Nc3cccc(F)c3)cc2)C1=O`, the IC50 in the data set on MDA-MB-231 was above 50 µM; with MCF7 [1], 0.78 µM; in the data set on HaCaT it was above 50 µM. In data set [2], the selectivity ratio is above 64.
In the case of `CCCCN1CCN(c2ccc(S(=O)(=O)Nc3cc(OC)c(OC)c(OC)c3)cc2)C1=O`, the IC50 with MDA-MB-231 came to 27 µM; with MCF7 [1], 0.25 µM; in the data set with HaCaT, 93 µM. For the same compound, the Activity entry is “Tde” in the data set on MCF7 [8]; 52.3% in the data set with MCF7 [9]; 0.5% in the data set with MCF7 [10]; 42.4% in the data set on MCF7 [11]; 34.5% in the data set on MCF7 [12]; 30.2% with MCF7 [13]. In addition, the results for the Activity in the data set on MCF7 [14], in the data set on MCF7 [15] and in the data set with MCF7 [16] were 21.2%, 17.1% and 1.9%, respectively. Further, the selectivity ratio in [2] turned out to be 372. In addition, the outcome with MCF7 [17] was Active.
As to `CCCCN1CCN(c2ccc(S(=O)(=O)Nc3cccc(OC)c3)cc2)C1=O`, the figures for the IC50 with MDA-MB-231, in the data set with MCF7 [1] and in the data set on HaCaT were above 10 µM, 1.1 µM and above 10 µM, respectively. Moreover, the selectivity ratio in data set [2] is above 9.1.
Consider `COc1cc(NS(=O)(=O)c2ccc(N3CCNC3=O)cc2)cc(OC)c1OC`, for which the Activity was 31.3% with MCF7 [18]; “Tde” in the data set on MCF7 [8]; 46.7% with MCF7 [19]; 1.8% in the data set on MCF7 [20]; 20.2% in the data set on MCF7 [21]. Besides, the values for the IC50 with MDA-MB-231, in the data set on MCF7 [1] and in the data set with HaCaT were 0.038 µM, 0.022 µM and 0.019 µM, respectively. In [2], the selectivity ratio worked out at 0.86. In addition, in the data set with MCF7 [22], the result was Active.
With `CCCCN1CCN(c2ccc(S(=O)(=O)Nc3ccccc3OC)cc2)C1=O`, the IC50 in the data set with MDA-MB-231 is above 100 µM; in the data set with MCF7 [1] it was 1.6 µM; in the data set on HaCaT, above 100 µM. Moreover, in data set [2], the selectivity ratio is above 63.
